In ChEMBL document CHEMBL1156914, “Novel inhibitors of dengue virus methyltransferase: discovery by in vitro-driven virtual screening on a desktop computer grid” (J Med Chem, 2010) one finds CC50, IC50 and EC50 data, which are given here for 34 compounds.

pEC50, pIC50: −log10 of the molar value.

Tested on in one data set: not listed separately
Briefly: Cytotoxicity against human A549 cells after 48 hrs. It is filed as cell-based.
`O=C(O)c1cnc2c([N+](=O)[O-])cccc2c1O`: the CC50 at 48 h is greater than 100 µM.
Same read-out and setting: then `O=C(O)CCC(=O)N1NC(c2c(O)nc3ccc(Cl)cc3c2-c2ccccc2)=C[C@@H]1c1ccc(Br)cc1`, with greater than 100 µM; and `COc1ccc(/C=C2/CN(CCCC(=O)O)C(=O)C2=O)cc1`, with greater than 100 µM.
The same measure, in the same setting: then `O=S(=O)(O)c1cccc(NNc2ccc(Nc3ccccc3)cc2)c1`, with greater than 100 µM; and `O=C(O)c1ccccc1/C=N/NC(=O)c1cc(-c2ccco2)nc2ccccc12`, with greater than 100 µM.
Same read-out and setting: the same measure for `CCN(CC)c1ccc(/C=N\Nc2ccc(Cl)c(C(=O)O)c2)c(O)c1`: 75.1 µM.
`O=C(O)COc1ccc(Br)cc1/C=C1\CC/C(=C\c2cc(Br)ccc2OCC(=O)O)C1=O` gave a CC50 at 48 h greater than 100 µM.
On the same count and under the same terms, then `Cc1ccc(Cl)cc1NS(=O)(=O)c1ccc(NS(=O)(=O)c2ccc3ccccc3c2)cc1`, with 22.7 µM.
On the same count and under the same terms, then `Cc1cc(O)c2c(c1)C(=O)c1cc(O)cc(O)c1C2=O` [EMODIN], with 30.7 µM.

The target of a further data set is T1, Genome polyprotein (dengue virus type 2, UniProt P12823). Kind of data set: Inhibition of Dengue virus type 2 NS5 RNA methyltransferase RNA site.
T1 sequence (P12823 2489-3388 limits assumed): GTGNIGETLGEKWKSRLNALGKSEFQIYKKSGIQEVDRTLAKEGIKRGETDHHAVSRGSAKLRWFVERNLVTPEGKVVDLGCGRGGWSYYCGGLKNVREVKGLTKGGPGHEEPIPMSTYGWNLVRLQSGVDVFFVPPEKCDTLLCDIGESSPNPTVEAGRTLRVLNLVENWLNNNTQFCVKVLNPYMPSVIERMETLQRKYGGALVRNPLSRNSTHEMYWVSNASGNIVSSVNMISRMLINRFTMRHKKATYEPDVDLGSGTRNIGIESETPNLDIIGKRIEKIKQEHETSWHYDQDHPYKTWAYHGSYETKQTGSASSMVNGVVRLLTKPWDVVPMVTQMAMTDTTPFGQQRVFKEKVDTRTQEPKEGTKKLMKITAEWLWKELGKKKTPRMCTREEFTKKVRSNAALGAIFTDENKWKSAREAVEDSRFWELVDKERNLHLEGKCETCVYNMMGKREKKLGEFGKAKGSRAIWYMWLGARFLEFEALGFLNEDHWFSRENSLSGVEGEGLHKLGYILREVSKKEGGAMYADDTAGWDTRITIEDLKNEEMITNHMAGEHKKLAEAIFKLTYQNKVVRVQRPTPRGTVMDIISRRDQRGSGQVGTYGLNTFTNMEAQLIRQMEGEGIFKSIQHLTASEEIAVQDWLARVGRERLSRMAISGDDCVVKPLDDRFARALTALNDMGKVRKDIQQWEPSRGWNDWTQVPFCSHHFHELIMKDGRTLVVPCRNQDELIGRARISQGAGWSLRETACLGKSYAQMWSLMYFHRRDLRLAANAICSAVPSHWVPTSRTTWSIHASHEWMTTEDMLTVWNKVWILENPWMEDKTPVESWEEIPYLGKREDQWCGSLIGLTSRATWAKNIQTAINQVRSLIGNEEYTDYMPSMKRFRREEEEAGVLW
As for `O=C(O)CCC(=O)N1NC(c2c(O)nc3ccc(Cl)cc3c2-c2ccccc2)=C[C@@H]1c1ccc(Br)cc1`, the pIC50 is 5.35.
Compound `O=C(O)COc1ccccc1/C=N\NC(=O)Cc1csc(Nc2cccc(C(F)(F)F)c2)n1` gave a pIC50 of 4.91.
Turning to `Cc1cc(/C=N\NC(=O)Nc2ccccc2)c(C)n1-c1cc(C(=O)O)cc(C(=O)O)c1`, the pIC50 was 4.69.
In turn, `Cc1ccc(C23CC4CC(CC(C(=O)Nc5cccc(C(=O)O)c5)(C4)C2)C3)cc1` showed a pIC50 of 4.43.
Same read-out and setting: the same measure for `O=C(O)c1cccc(NC(=O)c2ccc(CSc3ccc(Br)cc3)cc2)c1`: 5.10.
The same measure, in the same setting: then `O=S(=O)(O)c1cccc(NNc2ccc(Nc3ccccc3)cc2)c1`, with 5.12.
Same read-out and setting: then `Cc1c(CC(=O)N[C@@H](Cc2c[nH]c3ccc(O)cc23)C(=O)O)c(=O)oc2cc3occ(C(C)(C)C)c3cc12`, with 4.92.
On to `COc1cc(/C=C2/NC(=O)N(Cc3ccc(Cl)cc3Cl)C2=O)ccc1O[C@H](C)C(=O)O`, for which the pIC50 was 4.95.
On the same count and under the same terms, the same measure for `O=C(O)c1ccccc1/C=N/NC(=O)c1cc(-c2ccco2)nc2ccccc12`: 5.32.
On the same count and under the same terms, then `CCN(CC)c1ccc(/C=N\Nc2ccc(Cl)c(C(=O)O)c2)c(O)c1`, with 4.87; and `CCOc1cc(/C=C2\C(=O)N(c3ccc4ccccc4c3)N=C2C)ccc1OCCC(=O)O`, with 5.15; and `O=C(N/N=C\c1ccccc1C(=O)O)c1ccc(COc2ccc3ccccc3c2)cc1`, with 5.06.
Still for that read-out and setting: then `O=C(O)COc1ccc(Br)cc1/C=C1\CC/C(=C\c2cc(Br)ccc2OCC(=O)O)C1=O`, with 5.55; and `O=C(O)c1ccccc1C(=O)Nc1nc(-c2ccc3ccccc3c2)cs1`, with 4.84.
The compound `Cc1ccc(Cl)cc1NS(=O)(=O)c1ccc(NS(=O)(=O)c2ccc3ccccc3c2)cc1` showed a pIC50 of 5.03.
The same measure, in the same setting: then `N#Cc1c(NC(=O)c2cccc(S(=O)(=O)Nc3ccc(C(=O)O)cc3)c2)sc2c1CCCC2`, with 4.75.
On the same count and under the same terms, then `COc1cc(NS(=O)(=O)c2ccc(NC(=O)/C=C/c3cccc4ccccc34)cc2)nc(OC)n1`, with 5.17; and `COc1cc(CNc2ccc(C(=O)O)cc2)ccc1OCc1ccccc1Cl`, with 4.88.

The target of a further data set is T1, Genome polyprotein. Briefly: Inhibition of Dengue virus type 2 NS5 RNA methyltransferase RNA site with 0.1 % TX100. The method, boiled down: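 Detergent-sensitivity variant of the SPA methyl-transfer assay: 0.1% Triton X-100 added to the reaction mix. Otherwise 25 nM DENV2 MTase, 40 nM biotinylated RNA, 20 min room-temperature preincubation, 0.56 μM [3H]AdoMet. Counts read after bead stop. Duplicate wells.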
As to `O=C(O)CCC(=O)N1NC(c2c(O)nc3ccc(Cl)cc3c2-c2ccccc2)=C[C@@H]1c1ccc(Br)cc1`, the pIC50 is 4.35.
Still for that read-out and setting: then `O=C(O)COc1ccccc1/C=N\NC(=O)Cc1csc(Nc2cccc(C(F)(F)F)c2)n1`, with less than 4.00.
The same measure, in the same setting: the same measure for `Cc1cc(/C=N\NC(=O)Nc2ccccc2)c(C)n1-c1cc(C(=O)O)cc(C(=O)O)c1`: less than 4.00; for `Cc1ccc(C23CC4CC(CC(C(=O)Nc5cccc(C(=O)O)c5)(C4)C2)C3)cc1`: less than 4.00.
The compound `O=C(O)c1cccc(NC(=O)c2ccc(CSc3ccc(Br)cc3)cc2)c1` gave a pIC50 of less than 4.00.
The compound `O=S(=O)(O)c1cccc(NNc2ccc(Nc3ccccc3)cc2)c1` showed a pIC50 of 5.15.
Still for that read-out and setting: then `Cc1c(CC(=O)N[C@@H](Cc2c[nH]c3ccc(O)cc23)C(=O)O)c(=O)oc2cc3occ(C(C)(C)C)c3cc12`, with less than 4.00; and `COc1cc(/C=C2/NC(=O)N(Cc3ccc(Cl)cc3Cl)C2=O)ccc1O[C@H](C)C(=O)O`, with less than 4.00; and `O=C(O)c1ccccc1/C=N/NC(=O)c1cc(-c2ccco2)nc2ccccc12`, with 5.31.
Same read-out and setting: then `CCN(CC)c1ccc(/C=N\Nc2ccc(Cl)c(C(=O)O)c2)c(O)c1`, with 4.06; and `CCOc1cc(/C=C2\C(=O)N(c3ccc4ccccc4c3)N=C2C)ccc1OCCC(=O)O`, with less than 4.00.
Same read-out and setting: then `O=C(N/N=C\c1ccccc1C(=O)O)c1ccc(COc2ccc3ccccc3c2)cc1`, with less than 4.00; and `O=C(O)COc1ccc(Br)cc1/C=C1\CC/C(=C\c2cc(Br)ccc2OCC(=O)O)C1=O`, with 4.71.
For the compound `O=C(O)c1ccccc1C(=O)Nc1nc(-c2ccc3ccccc3c2)cs1`, the pIC50 is less than 4.00.
With `Cc1ccc(Cl)cc1NS(=O)(=O)c1ccc(NS(=O)(=O)c2ccc3ccccc3c2)cc1`, the pIC50 is 4.19.
`N#Cc1c(NC(=O)c2cccc(S(=O)(=O)Nc3ccc(C(=O)O)cc3)c2)sc2c1CCCC2` gave a pIC50 of less than 4.00.
The compound `COc1cc(NS(=O)(=O)c2ccc(NC(=O)/C=C/c3cccc4ccccc34)cc2)nc(OC)n1` gave a pIC50 of less than 4.00.
`COc1cc(CNc2ccc(C(=O)O)cc2)ccc1OCc1ccccc1Cl` showed a negative-log IC50 (pIC50) of less than 4.00.

For a further data set, the system named is dengue virus type 2. Briefly: Antiviral activity against Dengue virus type 2 infected in human A549 cells assessed as decrease in viral E protein production by cell-based flavivirus immunodetection assay. The class given is functional, organism-based.
With `O=C(O)c1cnc2c([N+](=O)[O-])cccc2c1O`, the pEC50 was less than 4.00.
Still for that read-out and setting: the same measure for `O=C(O)CCC(=O)N1NC(c2c(O)nc3ccc(Cl)cc3c2-c2ccccc2)=C[C@@H]1c1ccc(Br)cc1`: less than 4.00; for `COc1ccc(/C=C2/CN(CCCC(=O)O)C(=O)C2=O)cc1`: less than 4.00.
Still for that read-out and setting: then `O=S(=O)(O)c1cccc(NNc2ccc(Nc3ccccc3)cc2)c1`, with less than 4.00; and `O=C(O)c1ccccc1/C=N/NC(=O)c1cc(-c2ccco2)nc2ccccc12`, with less than 4.00.
As for `CCN(CC)c1ccc(/C=N\Nc2ccc(Cl)c(C(=O)O)c2)c(O)c1`, the pEC50 is 4.30.
Turning to `O=C(O)COc1ccc(Br)cc1/C=C1\CC/C(=C\c2cc(Br)ccc2OCC(=O)O)C1=O`, the pEC50 was less than 4.00.
Take `Cc1ccc(Cl)cc1NS(=O)(=O)c1ccc(NS(=O)(=O)c2ccc3ccccc3c2)cc1`: the pEC50 was 4.92.
With `Cc1cc(O)c2c(c1)C(=O)c1cc(O)cc(O)c1C2=O` [EMODIN], the pEC50 is 4.96.

The next data set addresses T1, Genome polyprotein. Kind of data set: Inhibition of Dengue virus type 2 NS5 RNA methyltransferase at 80 nM enzyme concentration.
Regarding `O=S(=O)(O)c1cccc(NNc2ccc(Nc3ccccc3)cc2)c1`, the pIC50 is 4.99.

A further data set deals with T1, Genome polyprotein. Kind of data set: Inhibition of Dengue virus type 2 NS5 RNA methyltransferase at 8 nM enzyme concentration.
For `O=S(=O)(O)c1cccc(NNc2ccc(Nc3ccccc3)cc2)c1`, the pIC50 was 5.12.

For another data set, the target named is T1, Genome polyprotein. Briefly: Inhibition of Dengue virus type 2 NS5 RNA methyltransferase by spin-down assay.
Consider `COc1ccc(/C=C2/CN(CCCC(=O)O)C(=O)C2=O)cc1`, for which the pIC50 is 4.98.
On the same count and under the same terms, then `O=S(=O)(O)c1cccc(NNc2ccc(Nc3ccccc3)cc2)c1`, with 4.97.
`O=C(O)c1ccccc1/C=N/NC(=O)c1cc(-c2ccco2)nc2ccccc12` had a pIC50 of 5.36.

Another data set addresses T1, Genome polyprotein. Briefly: Inhibition of Dengue virus type 2 NS5 RNA methyltransferase SAM site with 0.1 % TX100.
Consider `O=C(O)c1cnc2c([N+](=O)[O-])cccc2c1O`, for which the pIC50 is 4.84.
Still for that read-out and setting: then `O=C(O)c1ccc(S(=O)(=O)c2ccc(C(=O)O)cc2)cc1`, with less than 4.00; and `NC(=O)C1=CN(Cc2ccccc2)C=CC1`, with less than 4.00; and `Cc1cc(C(=O)CSc2nc(N)cc(=O)[nH]2)c(C)n1Cc1ccc2c(c1)OCO2`, with less than 4.00.
Same read-out and setting: then `O=C(CCCCC(=O)N/N=C/c1ccc(O)cc1O)N/N=C/c1ccc(O)cc1O`, with less than 4.60; and `Cc1ccccc1COc1ccc(C(=O)[C@@H]2C(=O)C(=O)N(Cc3ccncc3)[C@H]2c2cccc(O)c2)cc1`, with less than 4.00; and `O=C(Cn1ccc(=O)[nH]c1=O)Nc1ccc(O)c([N+](=O)[O-])c1`, with less than 4.00.
Take `COc1ccc(/C=C2/CN(CCCC(=O)O)C(=O)C2=O)cc1`: the pIC50 is 5.35.
Same read-out and setting: the same measure for `O=C1NC(=O)/C(=C\c2ccc(O)cc2)N1`: less than 4.00; for `O=S(=O)(Nc1ccccc1)c1cc(S(=O)(=O)Nc2ccccc2)c2cc(O)ccc2c1`: less than 4.00; for `O=C(c1cccc([N+](=O)[O-])c1)c1no[n+]([O-])c1C(=O)c1cccc([N+](=O)[O-])c1`: less than 4.00.
As to `O=C1C(=O)N(Cc2cccnc2)[C@H](c2cccc(Oc3ccccc3)c2)/C1=C(/O)c1ccco1`, the pIC50 was less than 4.00.
On the same count and under the same terms, the same measure for `COc1ccc(CN(CC[C@@H](c2ccccc2)c2ccco2)C(=O)c2ccoc2)cc1`: less than 4.60; for `Cc1ccc(C)c(C(=O)C2=C(O)C(=O)N(CCc3ccccc3)[C@@H]2c2ccc(O)cc2)c1`: less than 4.00; for `COc1ccc2c(c1)C(CC(=O)O)CN2Cc1ccccc1` (stereo unspecified): less than 4.00.
Still for that read-out and setting: then `Cc1cc(O)c2c(c1)C(=O)c1cc(O)cc(O)c1C2=O` [EMODIN], with 4.10.

The target of the next data set is T1, Genome polyprotein. Briefly: Inhibition of Dengue virus type 2 NS5 RNA methyltransferase SAM site.
`O=C(O)c1cnc2c([N+](=O)[O-])cccc2c1O` showed a pIC50 of 4.84.
Same read-out and setting: the same measure for `O=C(O)c1ccc(S(=O)(=O)c2ccc(C(=O)O)cc2)cc1`: 4.52.
Regarding `NC(=O)C1=CN(Cc2ccccc2)C=CC1`, the pIC50 was 4.60. The pIC50 values of the last two compounds are within 0.2 log units of each other.
Still for that read-out and setting: then `Cc1cc(C(=O)CSc2nc(N)cc(=O)[nH]2)c(C)n1Cc1ccc2c(c1)OCO2`, with 4.79; and `O=C(CCCCC(=O)N/N=C/c1ccc(O)cc1O)N/N=C/c1ccc(O)cc1O`, with 5.37; and `Cc1ccccc1COc1ccc(C(=O)[C@@H]2C(=O)C(=O)N(Cc3ccncc3)[C@H]2c2cccc(O)c2)cc1`, with 5.02.
On the same count and under the same terms, then `O=C(Cn1ccc(=O)[nH]c1=O)Nc1ccc(O)c([N+](=O)[O-])c1`, with 4.54; and `COc1ccc(/C=C2/CN(CCCC(=O)O)C(=O)C2=O)cc1`, with 5.06.
Still for that read-out and setting: then `O=C1NC(=O)/C(=C\c2ccc(O)cc2)N1`, with 4.56; and `O=S(=O)(Nc1ccccc1)c1cc(S(=O)(=O)Nc2ccccc2)c2cc(O)ccc2c1`, with 4.68.
In turn, `O=C(c1cccc([N+](=O)[O-])c1)c1no[n+]([O-])c1C(=O)c1cccc([N+](=O)[O-])c1` gave a pIC50 of 4.50.
The same measure, in the same setting: the same measure for `O=C1C(=O)N(Cc2cccnc2)[C@H](c2cccc(Oc3ccccc3)c2)/C1=C(/O)c1ccco1`: 4.89.
Compound `COc1ccc(CN(CC[C@@H](c2ccccc2)c2ccco2)C(=O)c2ccoc2)cc1` had a pIC50 of 5.54. This pIC50 lies 0.65 log units higher than the previous one.
`Cc1ccc(C)c(C(=O)C2=C(O)C(=O)N(CCc3ccccc3)[C@@H]2c2ccc(O)cc2)c1` had a pIC50 of 5.01.
Consider `COc1ccc2c(c1)C(CC(=O)O)CN2Cc1ccccc1` (stereo unspecified), for which the pIC50 was 4.56.
Still for that read-out and setting: then `Cc1cc(O)c2c(c1)C(=O)c1cc(O)cc(O)c1C2=O` [EMODIN], with 4.77.

The CC50 is the concentration giving 50% cytotoxicity. Low readings indicate harm at low concentration, high ones better tolerance by the cells. As a reminder, the pIC50 is the negative decadic logarithm of the IC50, by convention in mol/L. The term pEC50 denotes −log10 of the EC50, conventionally taken in molar units.
